Data set [1] concerns MCF7. Briefly: Cytotoxicity against human MCF7 cells assessed as inhibition of cell proliferation. It is filed as cell-based.
Data set [2] deals with Trypanosoma brucei rhodesiense. Briefly: Antitrypanosomal activity against Trypanosoma brucei rhodesiense STIB 900 after 72 hrs by alamar blue assay. The format is functional, organism-based. The settings on record: STIB 900, 72 h. The procedure, abridged:
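Bloodstream forms of clone STIB 900 (patient isolate, Tanzania 1982), 1 × 10^3 per well, exposed to 3-fold serial dilutions from a top concentration of 30 μg/ml. DMSO stocks were diluted in medium. Incubation 72 h at 37 °C, 5% CO2, in triplicate. Alamar Blue was then added for 2-4 h more. Fluorescence read at ex 530/em 580 nm, IC50 by curve fit.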
(The colour change of resazurin is a common sign of viable cells or microbes.)

Data set [3] can be described thus: Selectivity index, ratio of IC50 for cytotoxicity against human MCF7 cells to IC50 for Trypanosoma brucei rhodesiense STIB 900. It is filed as toxicity, cell-based. The settings on record: read-out: Ratio IC50.

The structures appear in SMILES notation. pIC50: −log10 of the molar value.

For 13 compounds, IC50 and selectivity ratio results are on record in ChEMBL document CHEMBL3751823, “Design, synthesis and antitrypanosomal activities of 2,6-disubstituted-4,5,7-trifluorobenzothiophenes” (Eur J Med Chem, 2016).

As to `COC(=O)c1cc2c(F)c(F)c(Oc3ccccc3Br)c(F)c2s1`, the pIC50 – broadly, −log10 of the IC50, conventionally taken in molar units – in data set [1] is below 4.60; in data set [2] it was 4.52.

On to `COC(=O)c1cc2c(F)c(F)c(-n3cnc4ccccc43)c(F)c2s1`, for which the figures for the pIC50 in data set [1] and in data set [2] were below 4.92 and 6.22, respectively. Further, the selectivity ratio in data set [3] is above 20.

Regarding `COC(=O)c1cc2c(F)c(F)c(Sc3ccccc3Br)c(F)c2s1`, the pIC50 is below 4.60 in data set [1] and 4.92 in data set [2].

Take `COC(=O)c1cc2c(F)c(F)c(Sc3ccc(C(C)(C)C)cc3)c(F)c2s1`: the pIC50 in data set [1] was below 4.30; in data set [2], 4.17.

Turning to `COC(=O)c1cc2c(F)c(F)c(-n3ccnc3)c(F)c2s1`, the negative logarithm of the IC50 (pIC50) in data set [1] is below 4.00; in data set [2] it was 3.89.

On to `O=C(c1ccccc1)c1cc2c(F)c(F)c(Sc3ccccc3Br)c(F)c2s1`, for which the pIC50 in data set [1] was below 4.60; in data set [2], 5.01.

On to `O=C(c1ccccc1)c1cc2c(F)c(F)c(Oc3ccccc3Br)c(F)c2s1`, for which the figures for the pIC50 in data set [1] and in data set [2] were below 4.60 and 4.80, respectively.

With `O=C(c1ccccc1)c1cc2c(F)c(F)c(-n3ccnc3)c(F)c2s1`, the figures for the pIC50 in data set [1] and in data set [2] were below 4.22 and 4.48, respectively.

For the compound `COC(=O)CSc1c(F)c(F)c2cc(C(=O)OC)sc2c1F`, the pIC50 in data set [1] was below 4.60; in data set [2], below 5.00.

As to `O=C(c1ccccc1)c1cc2c(F)c(F)c(-n3cnc4ccccc43)c(F)c2s1`, the figures for the pIC50 in data set [1] and in data set [2] were below 4.60 and 6.28, respectively. For the same compound, in data set [3], the selectivity ratio worked out at 50.

In the case of `O=C(CSc1c(F)c(F)c2cc(C(=O)c3ccccc3)sc2c1F)c1ccccc1`, the pIC50 in data set [1] was below 4.30; in data set [2], below 5.00.

On to `CC(C)(C)c1ccc(Sc2c(F)c(F)c3cc(C(=O)c4ccccc4)sc3c2F)cc1`, for which the pIC50 was below 4.60 in data set [1] and 4.50 in data set [2].

As to `Nc1nc(N)nc(Nc2ccc([As]3SCC(CO)S3)cc2)n1` (configuration not stated) [MELARSOPROL], in data set [2], the pIC50 is 7.29.
